32 molecules from ChEMBL document CHEMBL1131341, “Orally active antimalarial 3-substituted trioxanes: new synthetic methodology and biological evaluation” (J Med Chem, 1998) can be followed below.

The subject of assay [1] is Plasmodium falciparum. The assay can be described thus: In vitro antimalarial activity in chloroquine-sensitive Plasmodium falciparum NF54. In kind it is functional, organism-based. The gist of the method:
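IC50 (nM) was measured against cultured parasites in quadruplicate and derived from fitted dose-response curves with R² ≥0.989.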

Assay [2] relates to Plasmodium berghei. The assay can be described thus: Effective in vivo dose ED50 against Plasmodium berghei N after oral dose at 1,3,10 or 30 mg/kg/day, n=5. In kind it is functional. The method in brief:
(§1)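 Mice infected with chloroquine-sensitive P. berghei (N) were dosed daily for 4 days at 1, 3, 10 and 30 mg/kg, with five mice per dose regimen. The ED values were derived from these four dose levels.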

For assay [3], the system named is Plasmodium berghei. The assay can be described thus: Effective in vivo dose ED50 against Plasmodium berghei N after subcutaneous dose at 1,3,10 or 30 mg/kg/day, n=5. Type of assay: functional. The following applies: sc. The method in brief:
as §1

For assay [4], the system named is Plasmodium berghei. Nature of the assay: Effective in vivo dose ED90 against Plasmodium berghei N on oral administration. In kind it is functional. The gist of the method: as §1

In the case of `CO[C@@H]1O[C@]2(c3ccc(-c4ccccc4)cc3)CC[C@H]3CCCCC31OO2`, 76 nM corresponded to half-maximal inhibition in assay [1] (IC50). On the same count and under the same terms, the result for `CO[C@H]1O[C@]2(C)CC[C@H]3CCCCC31OO2` reads 960 nM; that for `CO[C@@H]1O[C@]2(CF)CC[C@H]3CCCCC31OO2`, 320 nM. Same read-out and setting: the result for `CO[C@H]1O[C@]2(c3ccccc3)CC[C@H]3CCCCC31OO2` reads 38 nM. For the molecule `CO[C@H]1O[C@]2(c3cccc4ccccc34)CC[C@H]3CCCCC31OO2`, the midpoint of inhibition in assay [1], the IC50, lay at 44 nM. On to `CO[C@H]1O[C@]2(c3ccc(COC(C)=O)cc3)CC[C@H]3CCCCC31OO2`, for which the 50% effective dose (ED50) in assay [2] stood at 14 mg/kg; in assay [3], 2.8 mg/kg. For the same molecule, the ED90 in assay [4] stood at 22 µM/kg. For the same molecule, the IC50 in assay [1] worked out at 20 nM. In assay [1], `CO[C@@H]1O[C@]2(c3ccccc3)CC[C@H]3CCCCC31OO2` came in with an IC50 of 110 nM. Still for that read-out and setting: the result for `COc1ccc([C@@]23CC[C@H]4CCCCC4(OO2)C(OC)O3)cc1` (some centres not stated) reads more than 2500 nM; that for `CO[C@@H]1O[C@]2(c3ccc(F)cc3C)CC[C@H]3CCCC[C@@]31OO2`, 99 nM. With `CO[C@H]1O[C@]2(c3ccc(COCc4ccc(F)cc4)cc3)CC[C@H]3CCCCC31OO2`, the ED50 in assay [2] worked out at 3.8 mg/kg; in assay [3], 3.5 mg/kg. For the same molecule, the ED90 in assay [4] came out at 6.8 µM/kg. Further, the IC50 in assay [1] was 23 nM. For the molecule `CO[C@H]1O[C@]2(c3ccc(-c4ccccc4)cc3)CC[C@H]3CCCCC31OO2`, half-maximal inhibition in assay [1] (IC50) required 68 nM. Consider `CO[C@@H]1O[C@]2(c3ccc(F)cc3)CC[C@H]3CCCCC31OO2`, for which half-maximal inhibition in assay [1] (IC50) was put at 65 nM. Molecule `COC(=O)OCc1ccc([C@@]23CC[C@H]4CCCCC4(OO2)[C@H](OC)O3)cc1` showed an IC50 in assay [1] of 79 nM. As to `CO[C@H]1O[C@]2(c3ccc(CO)cc3)CC[C@H]3CCCCC31OO2`, the ED50 was determined as 5.5 mg/kg in assay [2] and 3.4 mg/kg in assay [3]. Besides, the ED90 in assay [4] came out at 12 µM/kg. Further, the midpoint of inhibition in assay [1], the IC50, lay at 15 nM. Regarding `CO[C@H]1O[C@]2(CF)CC[C@H]3CCCCC31OO2`, the IC50 in assay [1] came out at 160 nM.

On to `CO[C@@H]1O[C@]2(c3cccc4ccccc34)CC[C@H]3CCCCC31OO2`, for which the midpoint of inhibition in assay [1], the IC50, lay at 170 nM. On the same count and under the same terms, the result for `COCc1ccc([C@@]23CC[C@H]4CCCCC4(OO2)[C@H](OC)O3)cc1` reads 39 nM; that for `CO[C@H]1O[C@]2(c3ccc(C(F)(F)F)cc3)CC[C@H]3CCCCC31OO2`, 53 nM. As to `CO[C@H]1O[C@]2(c3ccc(F)cc3)CC[C@H]3CCCCC31OO2`, the ED50 came to 10 mg/kg in assay [2] and 6.8 mg/kg in assay [3]. The molecule also showed an ED90 in assay [4] of 23 µM/kg. Further, in assay [1], the IC50 amounted to 30 nM. As to `CO[C@H]1O[C@]2(c3ccc(Cl)cc3)CC[C@H]3CCCCC31OO2`, in assay [1], it took 55 nM to reach half-maximal inhibition (IC50). Same read-out and setting: the result for `COCc1ccc([C@@]23CC[C@H]4CCCCC4(OO2)[C@@H](OC)O3)cc1` reads 51 nM; that for `CO[C@@H]1O[C@]2(c3ccc(COCc4ccc(F)cc4)cc3)CC[C@H]3CCCCC31OO2`, 42 nM. On to `CO[C@@H]1O[C@]2(c3ccc(C(F)(F)F)cc3)CC[C@H]3CCCCC31OO2`, for which the IC50 in assay [1] came to 39 nM. In turn, `CO[C@@H]1O[C@]2(c3ccc(COC(C)=O)cc3)CC[C@H]3CCCCC31OO2` registered an IC50 in assay [1] of 44 nM. With `CO[C@@H]1O[C@@]2(c3ccccc3)OOC13CCCC[C@@H]3CC2C` (some centres not stated), the 50% inhibitory concentration (IC50) in assay [1] turned out to be 21 nM.

As for `CO[C@@H]1O[C@]2(c3ccco3)CC[C@H]3CCCCC31OO2`, the midpoint of inhibition in assay [1], the IC50, lay at 600 nM. `CO[C@H]1O[C@]2(c3ccc(F)cc3C)CC[C@H]3CCCC[C@@]31OO2` had an IC50 in assay [1] of 34 nM. On the same count and under the same terms, under `CO[C@@H]1O[C@]2(c3ccc(CO)cc3)CC[C@H]3CCCCC31OO2` stands 78 nM; under `CO[C@@H]1O[C@]2(c3ccc(Cl)cc3)CC[C@H]3CCCCC31OO2`, 49 nM.

`CO[C@H]1O[C@]2(CCC(F)(F)F)CC[C@H]3CCCCC31OO2` showed an IC50 in assay [1] of 84 nM. With `C[C@@H]1CC[C@H]2[C@@H](C)C(=O)O[C@@H]3O[C@@]4(C)CC[C@@H]1[C@]32OO4` [ARTEMISININ], the ED50 was 8.5 mg/kg in assay [2] and 3 mg/kg in assay [3]. In assay [1], this molecule showed an IC50 of 9.2 nM. As to `CCN(CC)CCCC(C)Nc1ccnc2cc(Cl)ccc12` (configuration not stated) [CHLOROQUINE], the ED50 was 1.2 mg/kg in assay [2] and 1 mg/kg in assay [3].
